Assay results published in article PMC10351452 (Autophagy, 2023).

How the values were obtained:
[1] = tested on: BCL2L1(BCL-XL)-BAX interaction; assay: PCA lysate mixing protocol BCL2L1-L1 + BAX-L2; assay type: biochemical; settings: 1 µM ABT-737 incubated with BCL2L1-L1 lysate 1 h prior to BAX-L2 lysate
[2] = tested on: NCI-H460 human lung cancer cells; assay: Cell viability; assay type: cell-based; settings: CQ 10 µM, 4 days
[3] = tested on: autophagosomes and autolysosomes in RFP-GFP-LC3B PANC1 cells; assay: Autophagy flux assay in RFP-GFP-LC3B PANC1 stable cells; assay type: cell-based, human; settings: RFP-GFP-LC3B PANC1, CQ 10 µM, 24 h
How it was run: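 PANC1 cells transfected with an RFP-GFP-LC3B vector and kept two weeks under puromycin to give a stable polyclonal line. Plated on coverslips at 3X105 cells/well and treated next day, with CQ 10 µM as a comparator. After 24 h: DAPI stain, 4% paraformaldehyde fixation, confocal imaging. Autophagosomes RFP+GFP+; autolysosomes counted as red minus green dots per cell. Normalised to DMSO, mean ± SD, n = 3 biological repeats, two-way ANOVA/Sidak.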

[4] = tested on: PANC1 cells; assay: Cell viability; assay type: cell-based, human; settings: CQ 10 µM, day 4; stated as similar to compound 189
[5] = tested on: NCI-H1299 cells; assay: Cell viability; assay type: cell-based, human; settings: CQ, 4 days
How it was run: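 HEC-1A (DMEM/F12) and NCI-H1299 (RPMI) cells, media with 10% FBS, plated at 2000 cells/well and treated next day with test compound 10 µM. CQ 10 µM was used in HEC-1 cells. CellTiter-Glo luminescence read after 4 days and expressed as growth relative to DMSO. Mean ± SD; n = 11 for HEC-1A, n = 6 for NCI-H1299. One-way ANOVA with Tukey.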

CN(C)CC[C@H](CSc1ccccc1)Nc1ccc(S(=O)(=O)NC(=O)c2ccc(N3CCN(Cc4ccccc4-c4ccc(Cl)cc4)CC3)cc2)cc1[N+](=O)[O-] [ABT-737]
luminescence in BCL2L1-L1/BAX-L2 PCA [1]: significant decrease in luminescence

CCN(CC)CCCC(C)Nc1ccnc2cc(Cl)ccc12 (centres unmarked) [CQ, chloroquine]
effect on growth of NCI-H460 cells [2]: no effect
number of autophagosomes and autolysosomes per cell [3]: shift toward increased number of autophagosomes at the expense of autolysosomes
reduction of growth of PANC1 cells [4]: > 50%
response of NCI-H1299 cells (viability) [5]: did not respond
